PRMT1 inh: PRMT1 (human) inhibition, primary screen; 1.3% of 370,000 active; AID 652257; recombinant PRMT1, activity-based probe fluorescence polarization; inhibition, % at 2.79 µM;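 active = inhibition above about 21% made by adding two undisclosed values, limit read from the data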
HTRA1 inh: inhibitors of human serine peptidase HTRA1; Q92743; recombinant HTRA1, FP-rhodamine activity-based probe, fluorescence polarization; inhibition, % at 5.96 µM; 0.5% of 340,000 active; AID 504803; in the data active = inhibition above about 36%;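 note: 0% = enzyme with DMSO and 100% = wells lacking enzyme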
Target sequence (Q92743 whole entry, looked up): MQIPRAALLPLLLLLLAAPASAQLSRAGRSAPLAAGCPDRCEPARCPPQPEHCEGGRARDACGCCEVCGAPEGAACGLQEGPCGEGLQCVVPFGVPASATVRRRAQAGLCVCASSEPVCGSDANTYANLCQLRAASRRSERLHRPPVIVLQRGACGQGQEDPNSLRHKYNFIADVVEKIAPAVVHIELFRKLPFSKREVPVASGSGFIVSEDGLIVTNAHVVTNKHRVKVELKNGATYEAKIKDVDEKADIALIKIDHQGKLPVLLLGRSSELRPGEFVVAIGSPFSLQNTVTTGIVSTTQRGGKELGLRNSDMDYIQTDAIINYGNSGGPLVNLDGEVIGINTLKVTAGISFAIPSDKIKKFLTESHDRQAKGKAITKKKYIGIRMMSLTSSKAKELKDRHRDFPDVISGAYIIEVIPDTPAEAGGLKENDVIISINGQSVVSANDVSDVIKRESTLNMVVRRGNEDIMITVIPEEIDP
rCAG RNA binder: molecules binding r(CAG) RNA repeats; r(CAG) RNA repeat, TO-PRO-1 dye displacement fluorescence; inhibition, % at 3 µM; 1.3% of 370,000 active; AID 651821;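 active = inhibition above the plate cutoff, the mean of all test compounds on that plate plus 3 SD, cut at about 35% in these data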;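 note: 0% = DMSO alone and 100% = 100 µM mitoxantrone as full dye displacement; higher means more dye released from RNA so lower well fluorescence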
SIAE primary: inhibitors of human sialic acid acetylesterase SIAE. Q9HAT2. SIAE FP-Rh probe binding, fluorescence polarization. inhibition, % at 9.66 µM. 0.69% of 370,000 active. AID 1053197;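 active = inhibition above a cutoff: mean of compounds within the control limits plus 3 SD of those, cut at about 17% in these data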;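 note: 0% = plate median of compound wells and 100% = probe without SIAE protein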
mABHD4 FP: ABHD4 (mouse) inhibition, primary FP screen | inhibition, % at 8.92 µM | 0.54% of 370,000 active | Q8VD66 | purified mABHD4, FP-Rh probe fluorescence polarization;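 active = inhibition exceeding the mean over every tested compound plus 3 SD, cut at about 30% in these data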;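 note: 0% = plate median of compound wells and 100% = S159A mutant with DMSO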
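Material: mouse ABHD4 enzyme, wild type; Benchmarks: S159A mutant high control, sample median low control; Buffer or medium: HEPES pH 7.0, NaCl, Pluronic buffer; Signal: fluorescence polarization; Read-out: percent inhibition of probe binding, normalized to plate controls; Timing: pre-incubation 45 min, probe exposure 60 min, at 25 °C; Dosing: 8.92 µM, single dose.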
SIAE confirm: confirmation of human SIAE inhibitors; shares compounds with SIAE primary; SIAE FP-Rh activity-based probe, fluorescence polarization; inhibition, % at 9.66 µM; 13% of 2,300 active; AID 1117263;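 active = mean inhibition of the replicates above the hit cutoff set in the primary screen, cut at about 17% in these data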;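 note: 0% = SIAE with DMSO and probe and 100% = probe without SIAE; inhibitors lower polarization as more probe stays unbound to SIAE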
Active calls of the source: *; · = no result shown. Rows were chosen to be rich in hits. Some 3.3% of all compounds tested hit in one or more screens of this group.

SMILES	PRMT1 inh	HTRA1 inh	rCAG RNA binder	SIAE primary	mABHD4 FP	SIAE confirm
CSC[C@@H]1NC(=S)N(c2ccc(C)cc2)C1=O	0.5	-49.6	25.2	51.7*	-3.2	-110.4
Cc1ccc(Cl)cc1NC(=O)CN1C(=O)NC2(CCCCCC2)C1=O	1.2	-7.0	-1.0	44.8*	7.9	2.1
CC(C)Cc1nnc(NC(=O)CCNC(=O)c2ccco2)s1	1.0	1.4	0.1	29.4*	-1.0	1.4
COc1ccc(N2CCN(C(=O)CN(c3ccccc3)S(C)(=O)=O)CC2)cc1	2.1	4.7	-0.7	19.9*	2.9	3.5
O=C(NC1CCCCC1)c1cccc(OCc2ccccc2)c1	-2.0	-14.3	-7.6	3.5	-7.6	·
O=C(Nc1ccc(-c2csc(Nc3ccc(Cl)cc3)n2)cc1)c1cc([N+](=O)[O-])cc(C(F)(F)F)c1	-3.6	-7.1	29.5	15.0	-9.4	·
Cc1ccc(S(=O)(=O)/N=C2/NC(=O)/C(=C\c3cc(Br)cc(Br)c3O)S2)cc1	·	-73.2	·	·	·	·
O=C(O)/C(=C\c1cccc(F)c1)c1ccc(S(=O)(=O)N2CCCCC2)s1	2.8	-9.3	34.5	1.6	7.8	·
COc1ccc(CNC(=O)C(C)OC(=O)c2cccn2C)cc1 (stereo not drawn)	1.8	0.5	-2.5	-7.0	3.6	·
CC1CC(C)CN(S(=O)(=O)c2ccc3c(c2)oc(=O)n3CC(=O)NCCCOC(C)C)C1 (stereo not drawn)	-2.4	-0.2	-2.7	17.5*	1.3	-3.4
CCn1c(C)nc2cc(C(=O)NNC(=S)Nc3ccccc3Cl)ccc21	-1.1	-2.6	24.2	14.0	0.8	·
COC(=O)[C@]12C[C@H](CC(=O)NCc3ccccc3)C(=O)N(CCc3ccc(OC)c(OC)c3)C1=C[C@H](COCc1ccccc1)O[C@@H]2C	-1.7	·	6.1	9.2	-1.3	·
CC(C)CNC(=O)C1Nc2ccccc2C2C=CCC12 (stereo not drawn)	15.0	12.1	20.9	19.7*	13.3	5.1
COc1cccc(NC(=O)CN(C)C(=O)C2=COCCO2)c1	-1.0	-4.8	-6.0	17.9*	-0.3	4.3
S=C(Nc1ccc2nsnc2c1)NC1CCCCC1	0.8	1.2	2.2	18.6*	-5.0	2.4
O=C1NC[C@@H](CCCCN2CCN(Cc3ccccc3)C(=O)C2=O)N(CCC2CCCCC2)C1=O	0.5	·	-2.7	18.3*	-4.3	5.1
CC(=O)N1CCC2(CC1)C/C(=N\NC(=S)Nc1ccc(C)cc1)c1cc(O)ccc1O2	2.2	2.8	15.2	26.5*	18.5	-23.1
CN1c2ccccc2C2(C)CCCC3=Cc4cc([N+](=O)[O-])cc([N+](=O)[O-])c4OC312 (stereo not drawn)	0.7	2.7	5.4	52.4*	-4.5	-6.6
CCC(C)(C)NC(=O)Cn1c(=O)oc2cc(S(=O)(=O)N3CC(C)CC(C)C3)ccc21 (stereo not drawn)	0.1	1.9	-5.1	-1.5	1.1	·
Cc1cccc(C(=O)NCC(c2ccco2)N2CCc3ccccc32)c1 (stereo not drawn)	1.4	-9.4	-1.6	22.2*	7.9	9.0
COc1ccc(-c2nn(-c3ccccc3)cc2/C=N/Nc2ccc3ccccc3n2)cc1OC	1.3	-37.9	5.5	18.6*	-2.6	7.9
COc1ccc(N(CC(=O)Nc2cc(C)ccc2OC)S(=O)(=O)c2c(C)noc2C)cc1	-4.2	-7.4	-3.3	-0.7	-4.2	·
Cc1cc(C)c(NS(=O)(=O)c2c(C(=O)N3CCOCC3)c(C)n(C)c2C)c(C)c1	2.5	0.0	-1.9	18.1*	-1.2	-1.6
CCOc1ccc(S(=O)(=O)n2cnc(C)c2)cc1	-6.3	9.6	-1.2	17.1*	6.0	4.8
CCOC(=O)CNC(=O)CSc1nc(-c2ccc(C)cc2)ns1	7.5	-9.0	-2.9	-8.3	-13.0	·
SMILES	PRMT1 inh	HTRA1 inh	rCAG RNA binder	SIAE primary	mABHD4 FP	SIAE confirm
Cc1ccc(S(=O)(=O)Nc2ccc(Cl)cc2)cc1NC(=O)c1cc2c(s1)CCCC2	-0.9	-92.0	19.4	-126.0	-91.5	·
Cc1cccc(C)c1NC(=S)N(CCN1CCCCCC1)Cc1ccco1	-0.2	-0.1	-8.4	17.9*	1.1	4.7
COc1cc(/C=C2/SC(=O)NC2=O)ccc1Oc1ccc([N+](=O)[O-])cc1[N+](=O)[O-]	0.3	-6.7	21.6	-8.1	-13.7	·
Oc1ccc(N=Nc2nc(-c3ccccc3)c(-c3ccccc3)[nH]2)cc1	-1.6	-2.8	9.3	36.6*	-21.5	-0.7
CC(C)=CCCC1=CC[C@H]2[C@@H](C1)C(C(C)C)=CC(=O)[C@@]2(C)O	-1.3	·	-1.3	6.5	-0.5	·
Cc1ccc(N2C(=O)N(CC(=O)Nc3cccc(Cl)c3)C(=O)C2C)cc1 (stereo not drawn)	0.4	-22.5	0.5	-4.7	2.0	·
O=C1NC(=S)SC1=Cc1ccccc1Cl	19.8	-27.3	17.3	-11.6	-53.2	·
COc1cc(CNc2ccc3[nH]c(=O)[nH]c3c2)ccc1OCc1ccc(F)cc1	12.3	6.9	3.0	21.7*	16.8	-1.2
Cc1cccc(Cn2cc(CN3CC(N(C)CCOC(=O)c4cc(C)cc(C)c4)CS3(=O)=O)nn2)c1 (stereo not drawn)	-0.1	·	1.8	3.0	2.5	·
CCc1cc(=O)oc2cc(C)cc(OCC(=O)NC(Cc3ccc(Cl)cc3)C(=O)O)c12 (stereo not drawn)	-2.1	-3.4	34.0	10.3	-3.3	·
CCOc1ccc(-c2cc(C(=O)Nc3ccc(F)cc3)[nH]n2)c(C)c1	-4.9	·	3.4	-7.2	-5.4	·
Cc1cc(C)n(CCC(=O)Nc2cccc(F)c2)n1	2.5	-3.0	-3.0	-3.0	0.8	·
Cc1noc(C)c1CSc1ccc(Br)cc1	-3.2	-1.2	-5.0	-3.7	4.2	·
CC1(C(=O)NS(=O)(=O)Cc2cccc(Cl)c2)CCN1C(=O)CCc1ccccc1 (stereo not drawn)	-1.0	·	21.4	0.1	2.2	·
COc1cc2c(c(OC)c1OC)C1(CCCCC1)CC2NC(=O)c1ccncc1 (stereo not drawn)	4.8	·	-2.4	1.5	4.3	·
NC(Cc1ccc(C(F)(F)F)cc1)c1csc(NC(=O)Nc2ccccc2Cc2ccccc2)n1 (stereo not drawn)	-0.9	·	18.4	17.1*	5.2	22.7*
COc1ccc(-n2c(COc3cccc(C)c3)n[nH]c2=S)cc1	3.1	-2.0	3.7	19.1*	-3.0	-1.3
CC(C)c1[nH]nc2c1C(c1cccc(C(F)(F)F)c1)N(Cc1ccccc1)C2=O (stereo not drawn)	5.8	·	-0.4	4.1	0.3	·
CCOC(=O)N1CCN(C(=S)NCCOC)CC1	1.6	2.1	-3.5	2.1	5.4	·
CCN(CC)c1ccc(/C=N/N2CCN(Cc3ccccc3Cl)CC2)c(O)c1	-5.2	-0.2	9.7	22.0*	2.6	4.0
Cc1ccc(NC(=S)N/N=C2\CC(C)(C)Oc3ccc(O)cc32)cc1	7.7	8.3	15.2	16.8	8.1	·
CN(C)c1cccc2c(S(=O)(=O)NC(=O)[C@H]3O[C@@H](n4ccc(=O)[nH]c4=O)[C@H](O)[C@@H]3O)cccc12	0.5	·	4.2	36.0*	-5.1	45.5*
Cc1ccc2c(Cl)c(C(=O)NC3CC3)sc2c1	-0.4	-3.4	-0.6	0.3	2.9	·
O=C(COC(=O)c1ccc[nH]c1=O)NC1CCCCCCC1	-1.5	0.5	-1.1	18.1*	4.1	0.5

Screening results: PubChem, The Scripps Research Institute Molecular Screening Center
